Measured values published in ChEMBL document CHEMBL1150277, “Benzofuran-based hybrid compounds for the inhibition of cholinesterase activity, beta amyloid aggregation, and abeta neurotoxicity” (J Med Chem, 2008).

Key:
Acetylcholinesterase = Acetylcholinesterase (Homo sapiens, UniProt P22303); assay: Inhibition of human recombinant AchE after 20 mins by Ellman's method
Cholinesterase = Cholinesterase (Homo sapiens, UniProt P06276); assay: Inhibition of human serum BuchE after 20 mins by Ellman's method
Cholinesterase, sequence (P06276 whole entry): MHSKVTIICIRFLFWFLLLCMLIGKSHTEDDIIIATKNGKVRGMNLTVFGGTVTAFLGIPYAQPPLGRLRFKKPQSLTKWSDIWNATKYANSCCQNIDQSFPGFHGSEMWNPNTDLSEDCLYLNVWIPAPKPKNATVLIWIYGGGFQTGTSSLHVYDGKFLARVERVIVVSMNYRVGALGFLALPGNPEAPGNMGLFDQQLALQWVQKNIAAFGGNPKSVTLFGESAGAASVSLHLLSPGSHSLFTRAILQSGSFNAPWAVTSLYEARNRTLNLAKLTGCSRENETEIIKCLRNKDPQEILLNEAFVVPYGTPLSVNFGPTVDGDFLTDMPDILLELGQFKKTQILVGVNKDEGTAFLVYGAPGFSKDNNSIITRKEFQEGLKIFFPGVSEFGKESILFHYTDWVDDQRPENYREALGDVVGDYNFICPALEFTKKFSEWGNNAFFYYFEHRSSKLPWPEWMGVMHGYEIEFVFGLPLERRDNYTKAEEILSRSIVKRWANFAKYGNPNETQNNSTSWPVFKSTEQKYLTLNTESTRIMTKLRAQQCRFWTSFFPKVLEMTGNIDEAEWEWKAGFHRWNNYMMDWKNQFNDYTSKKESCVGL

[1] = Inhibition of Amyloid beta 25-35 fibril formation
How it was run: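 In vitro assay of Aβ25-35 fibril formation read by UV-vis measurements, with electron microscopy also used. IC50 is the inhibitor concentration that lowers fibril formation to 50% of the untreated control value.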

[2] = Lipophilicity, log P of the compound; format: physicochemical; conditions: octanol/water
SH-SY5Y [3] = assay: Neuroprotective effect against Amyloid beta 25-35-induced neurotoxicity in human SH-SY5Y cells assessed as neuronal viability after 3 hrs by MTT assay; format: functional, cell-based
How it was run: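 Human neuronal-like SH-SY5Y cells were incubated 3 h with 10 µM Aβ25-35 peptide, with or without compound at 1-30 µM. Viability was read by colorimetric MTT assay. IC50 is the concentration giving 50% inhibition of peptide toxicity, as mean ± SD of at least two independent experiments.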

SH-SY5Y [4] = assay: Neuroprotective effect against Amyloid beta 25-35-induced neurotoxicity in human SH-SY5Y cells assessed as neuronal viability at 10 to 30 uM after 3 hrs by MTT assay; format: functional
How it was run: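 SH-SY5Y cells were exposed 3 h to 10 µM Aβ25-35 peptide, with or without varied compound concentrations. Viability was measured by MTT and expressed as percentage of control cells, as mean ± SD of three independent experiments. Comparison was against the untreated sample by ANOVA with Dunnett post hoc test.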

Acetylcholinesterase, sequence (P22303 whole entry): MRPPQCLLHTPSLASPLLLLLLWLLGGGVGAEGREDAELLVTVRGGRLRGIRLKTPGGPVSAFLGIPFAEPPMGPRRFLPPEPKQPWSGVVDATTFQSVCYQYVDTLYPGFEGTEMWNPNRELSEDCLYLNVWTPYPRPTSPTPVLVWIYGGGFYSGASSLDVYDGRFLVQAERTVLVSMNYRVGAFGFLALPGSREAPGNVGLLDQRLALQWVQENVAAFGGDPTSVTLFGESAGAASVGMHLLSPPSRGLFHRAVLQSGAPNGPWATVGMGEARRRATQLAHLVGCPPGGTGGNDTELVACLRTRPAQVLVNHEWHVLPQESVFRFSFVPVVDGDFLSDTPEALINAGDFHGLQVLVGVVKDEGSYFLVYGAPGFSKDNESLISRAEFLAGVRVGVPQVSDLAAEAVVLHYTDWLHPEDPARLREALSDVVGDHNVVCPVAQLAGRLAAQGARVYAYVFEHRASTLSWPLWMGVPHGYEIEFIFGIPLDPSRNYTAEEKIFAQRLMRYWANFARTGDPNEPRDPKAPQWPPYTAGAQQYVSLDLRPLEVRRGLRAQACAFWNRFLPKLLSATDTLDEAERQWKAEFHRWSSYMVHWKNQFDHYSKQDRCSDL

| SMILES | IC50 (Acetylcholinesterase) | IC50 (Cholinesterase) | IC50 [1] | logP [2] | IC50 (SH-SY5Y [3]) | Activity (SH-SY5Y [4]) |
| --- | --- | --- | --- | --- | --- | --- |
| COc1cccc(C(=O)c2c(-c3ccc(OCCCCCCCN(C)Cc4ccccc4)cc3)oc3ccccc23)c1 | 127 µM | 21.7 µM | – | – | – | – |
| COc1ccc(C(=O)c2c(-c3ccc(OCCCCCCCN(C)Cc4ccccc4)cc3)oc3ccccc23)cc1OC | 177 µM | 74.1 µM | – | – | – | – |
| COc1cc(/C=C/C(=O)CC(=O)/C=C/c2ccc(O)c(OC)c2)ccc1O [CURCUMIN] | – | – | 10 µM | – | – | – |
| Cc1cccc(C(=O)c2c(-c3ccc(OCCCCCCCN(C)Cc4ccccc4)cc3)oc3ccccc23)c1 | 127 µM | 40.9 µM | – | – | – | – |
| CN(CCCCCCCOc1ccc(-c2cc3ccccc3o2)cc1)Cc1ccccc1 | 32.6 µM | 0.28 µM | 7 µM | 6.8 | – | – |
| Cc1ccc(C(=O)c2c(-c3ccc(OCCCCCCCN(C)Cc4ccccc4)cc3)oc3ccccc23)cc1 | 10.5 µM | 1.82 µM | 13 µM | – | – | – |
| CN(CCCCCCCOc1ccc(-c2oc3ccccc3c2C(=O)c2ccccc2)cc1)Cc1ccccc1 | 40.7 µM | 38.1 µM | 12.5 µM | 8 | 5.6 µM | 63% |
| COc1ccc(C(=O)c2c(-c3ccc(OCCCCCCCN(C)Cc4ccccc4)cc3)oc3ccccc23)cc1 | 281 µM | 89.1 µM | – | – | – | – |
| CC(=O)c1c(-c2ccc(OCCCCCCCN(C)Cc3ccccc3)cc2)oc2ccccc12 | 17.4 µM | 1.83 µM | – | – | – | – |
